Screening data (PubChem)
This is one part of a sample in which hits are shown more often than they occur.
DTT redox prof: compounds producing H2O2 with reducing agent – biochemical, NIH compound library profiling, artefact control for MLSCN library redox annotation, primary screen; DTT-dependent redox cycling H2O2, phenol red/HRP absorbance; 100% = 100 µM peroxide control, 0% = buffer; activation, % at 10 µM; hit rate 0.03% among 200,000;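 active means activation of at least 50% relative to the plate's high and low controls in the primary single-dose screen; inactive means activation below 50%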;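 further: compound incubated with DTT at 0.8 mM final as the reducing agent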
Lmaj promast: inhibitors of Leishmania major promastigote growth | Leishmania major promastigotes, resazurin fluorescence viability | inhibition, % at 10 µM | hit rate 9% among 200,000 | AID 1063; in the data active means inhibition above about 50%;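 further: promastigotes grown with compound for 44 hours at 28 °C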
Lipid droplet: modulators of hepatic lipid droplet formation | AID 1656 | inhibition, % at 6.5 µM | hit rate 0.4% among 240,000 | AML12 mouse hepatocytes, oleate lipid droplets, BODIPY imaging;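 active means lipid droplet intensity inhibited by at least 50%, with more than 500 cells counted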
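Test system: AML12 hepatocytes (mouse); reagent: oleate loading, 100 µM; dosing: one dose, 6.5 µM compound; incubation: overnight exposure; signal: fluorescence imaging, 20x objective, two fields per well; read-out basis: % inhibition of corrected integrated BODIPY droplet signal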
T cruzi repl: blocks replication of Trypanosoma cruzi; T. cruzi beta-gal in NIH3T3, luminescence, 90 h; inhibition, % (concentration not given with the values); hit rate 1.4% among 300,000; AID 1885;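 active means mean inhibition across valid replicates above about 55%, limit read from the data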;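 further: signal also drops with host cell toxicity which is not excluded here; higher percent means less beta-gal luminescence so fewer parasites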
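Assay system: NIH/3T3 fibroblasts plus reporter T. cruzi. Amount: NIH/3T3 cells, 5,000 per well. Buffer or medium: DMEM, 2% fetal bovine serum. Doses: compound pinned at 50 nL/well, DMSO. Schedule: ≥90 h infection period, 3 h prior cell attachment. Signal: luminescent β-galactosidase signal after 60 min lysis. Read-out: parasite load inhibition, %.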
MPTP block: permeability transition pore inhibition | isolated mouse mitochondria, Ca2+ swelling absorbance, 30 min | hit rate 1.4% among 360,000 | inhibition, % at 10 µM | AID 602449;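 active means inhibition of 50% or more, scaled per plate between neutral and stimulator controls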
Numbers stand for hits.

Results for CCn1cc([N+](=O)[O-])c(C(=O)N2N=C(c3ccc(Cl)c(Cl)c3)CC2c2ccccc2O)n1 (stereo unspecified) ?
DTT redox prof: inactive; Lmaj promast: inactive; Lipid droplet: inactive; T cruzi repl: inactive; MPTP block: inactive

How did Cc1ccccc1OCC(=O)N/N=C/c1ccc([N+](=O)[O-])o1 do in these assays?
DTT redox prof: inactive; Lmaj promast: 98; Lipid droplet: inactive; T cruzi repl: 61; MPTP block: inactive

What do the screens show for `O=C(CCNC(=O)C1CCN(S(=O)(=O)c2ccc(F)cc2)CC1)NCc1ccncc1`?
Lipid droplet: inactive; T cruzi repl: inactive; MPTP block: inactive

How did Cc1nn(-c2cc(N3CCCCC3)ccc2[N+](=O)[O-])c(=O)c2ccccc12 do in these assays?
DTT redox prof: inactive; Lmaj promast: inactive; Lipid droplet: inactive; T cruzi repl: inactive; MPTP block: inactive

Results for COc1ccc(Cc2[nH]n3c(=O)cc(C(C)C)nc3c2-c2ccccc2)cc1 ?
DTT redox prof: inactive; Lmaj promast: 97; Lipid droplet: inactive; T cruzi repl: inactive; MPTP block: inactive

Results for COc1ccc(NC(=S)N2CCN(C/C=C/c3ccccc3)CC2)cc1OC ?
DTT redox prof: inactive; Lmaj promast: 73.6; T cruzi repl: inactive; MPTP block: inactive

What do the screens show for `COc1cccc(CN2CCCC(C(=O)N3CCCCC3)C2)c1` (stereo unspecified)?
Lipid droplet: inactive; T cruzi repl: inactive; MPTP block: inactive

How did CC(C)(C)OC(=O)NCc1ccc(CNC(=O)c2nc[nH]c2C(=O)N2CCN(C(=O)OC(C)(C)C)CC2)cc1 do in these assays?
MPTP block: inactive

What do the screens show for `c1ccc2c(c1)OCCOCCOCCOCCOc1ccccc1OCCOCCOCCO2`?
DTT redox prof: inactive; Lmaj promast: 99; Lipid droplet: inactive; T cruzi repl: inactive; MPTP block: inactive

Results for OCCC1CN(Cc2cccc(-n3cccn3)c2)CCN1Cc1ccccc1 (stereo unspecified) ?
DTT redox prof: inactive; Lmaj promast: 79; Lipid droplet: inactive; T cruzi repl: inactive; MPTP block: inactive

What do the screens show for `COc1cc2c(cc1OC)CN(CCC(=O)c1ccc(Br)cc1)CC2`?
DTT redox prof: inactive; Lmaj promast: 61; Lipid droplet: inactive; T cruzi repl: inactive; MPTP block: inactive

What do the screens show for `O=C(NC1CCCCC1)N(Cc1ccccc1)Cc1ccco1`?
DTT redox prof: inactive; Lmaj promast: 55; Lipid droplet: inactive; T cruzi repl: inactive; MPTP block: inactive

Results for Nn1c(SCC(=O)Nc2ccccc2F)nnc1C1CCCCC1 ?
Lipid droplet: inactive; T cruzi repl: inactive; MPTP block: inactive

How did CN1CCN(c2ccccc2NC(=O)c2ccc(-c3ccc(Cl)cc3Cl)o2)CC1 do in these assays?
DTT redox prof: inactive; Lmaj promast: 99; Lipid droplet: inactive; T cruzi repl: 55; MPTP block: inactive

How did O=C(CN(C1CCCCC1)S(=O)(=O)c1ccccc1)N1CCCC1 do in these assays?
DTT redox prof: inactive; Lmaj promast: inactive; Lipid droplet: inactive; T cruzi repl: inactive; MPTP block: inactive

What do the screens show for `COc1ccccc1CN1CCCC(C(=O)N(C)Cc2ccccc2)C1` (stereo unspecified)?
DTT redox prof: inactive; Lmaj promast: 52; Lipid droplet: inactive; T cruzi repl: inactive; MPTP block: inactive

Results for Cc1c([N+](=O)[O-])cc(C(=O)Nc2ccc(Cc3ccncc3)cc2)cc1[N+](=O)[O-] ?
DTT redox prof: inactive; Lmaj promast: 98.5; Lipid droplet: inactive; T cruzi repl: 59.3; MPTP block: inactive

How did CCCCC[n+]1ccn(C2=C([O-])c3ccccc3C(=O)/C2=N\S(=O)(=O)c2ccccc2)c1 do in these assays?
DTT redox prof: inactive; Lmaj promast: 91; T cruzi repl: inactive; MPTP block: inactive

How did CCOc1c(Cl)cc(CNCC(O)c2ccccc2)cc1OC (stereo unspecified) do in these assays?
DTT redox prof: inactive; Lmaj promast: inactive; Lipid droplet: inactive; T cruzi repl: inactive; MPTP block: inactive

How did COc1ccc(CNC(=S)Nc2ccc3nc(N4CCN(C)CC4)cc(C)c3c2)cc1 do in these assays?
DTT redox prof: inactive; Lmaj promast: inactive; Lipid droplet: inactive; T cruzi repl: inactive; MPTP block: inactive

Results for O=C(NC(CO)Cc1ccc([N+](=O)[O-])cc1)C(Cl)Cl (stereo unspecified) ?
DTT redox prof: inactive; Lmaj promast: 63; Lipid droplet: inactive; T cruzi repl: inactive; MPTP block: inactive

How did Cc1ccc(OCCC(=O)NNC(=O)c2nn(C)c(=O)c3ccccc23)cc1 do in these assays?
MPTP block: inactive

How did Cc1ccc(C)c(CC(=O)N2CCCC(c3cc(C(=O)NCc4ccccc4)no3)C2)c1 (stereo unspecified) do in these assays?
MPTP block: inactive

Results for CCNC(=O)N(C)c1c(CC)nc2ccc(C(=O)N3CCN(C(=O)c4ccco4)CC3)cn12 ?
MPTP block: inactive

What do the screens show for `Cc1ccc(OCCCN2CCCC2)c(C)c1`?
DTT redox prof: inactive; Lmaj promast: 97; Lipid droplet: inactive; T cruzi repl: inactive; MPTP block: inactive

What do the screens show for `CCn1cc(C(=O)N[C@@H](CCSC)C(=O)NCCCN2CCOCC2)c(=O)c2cc3c(cc21)OCO3`?
Lipid droplet: inactive; T cruzi repl: inactive; MPTP block: inactive

Results for COc1ccc(C2SCCN2C(=S)Nc2cccc(C(F)(F)F)c2)cc1 (stereo unspecified) ?
DTT redox prof: inactive; Lmaj promast: 96.2; Lipid droplet: inactive; T cruzi repl: inactive; MPTP block: inactive

What do the screens show for `COc1ccccc1/C=N/NC(=O)CNC(=O)c1ccc(S(=O)(=O)N2CCCC2)cc1`?
DTT redox prof: inactive; Lmaj promast: inactive; Lipid droplet: inactive; T cruzi repl: inactive; MPTP block: inactive

Results for CC(=O)c1cccc(-c2ccnc3c2CC(C(=O)Nc2cccc(NS(C)(=O)=O)c2)O3)c1 (stereo unspecified) ?
MPTP block: inactive

How did CCOc1nc(Nc2ccc(F)cc2)nc(N2CCN(c3ccc(OC)cc3)CC2)n1 do in these assays?
DTT redox prof: inactive; Lmaj promast: 70; Lipid droplet: inactive; T cruzi repl: inactive; MPTP block: inactive

Results for CCN1CCN(c2nc3ccccc3nc2C(C#N)C(=O)OC2CCCCC2)CC1 (stereo unspecified) ?
DTT redox prof: inactive; Lmaj promast: 85; MPTP block: inactive

How did CCC(C)NC(=S)Nc1ccc2nc(N3CCOCC3)cc(C)c2c1 (stereo unspecified) do in these assays?
T cruzi repl: inactive; MPTP block: inactive

What do the screens show for `c1ccc(CN2CCN(c3nc(-c4ccccc4)nc(-n4ccnc4)n3)CC2)cc1`?
DTT redox prof: inactive; Lmaj promast: inactive; T cruzi repl: 60; MPTP block: inactive

What do the screens show for `Cc1c(C#N)c(=O)c(-[n+]2ccccc2)c([S-])n1-c1ccc(Cl)cc1`?
Lipid droplet: inactive; T cruzi repl: inactive; MPTP block: inactive

Results for N#C/C(=C\C=C\c1ccccc1[N+](=O)[O-])C(=O)NC1CCCCC1 ?
DTT redox prof: inactive; Lmaj promast: 91; Lipid droplet: inactive; T cruzi repl: inactive; MPTP block: inactive
